Bioassay records deposited in PubChem by several laboratories.
Only some compounds are listed: those with a hit (about 1.9% of all), similar ones and a draw of the others.
procasp7 counter – counter-screen for procaspase-3 activators: activators of human procaspase-7. P55210. recombinant procaspase-7, Ac-DEVD-pNA absorbance 405 nm; D23A/D198A/D206A triple mutant, cannot self-cleave; scale: DMSO 0, 5 µM enzyme 100. activation, % at 8.5 µM. 330,000 compounds, 0.093% hits. AID 463210;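 active = percent activation above the screen-wide mean plus 3 SD, cut at about 25% in these data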
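Detection: p-Nitroaniline absorbance at 405 nm, read at 0 and 120 min; system: Uncleavable procaspase-7 mutant enzyme; evaluation: % activation from two-timepoint absorbance difference, scaled to controls; times: 1 h enzyme–compound preincubation and 2 h substrate reaction, both 25 °C; buffer or medium: Zinc-free HEPES pH 7.4 with 300 mM NaCl, 0.01% Triton X-100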
PLC-gamma1 inh – PLC-gamma1 (human) inhibition, primary screen. AID 720700. P19174. purified PLC-gamma1, fluorogenic substrate, fluorescence. 370,000 compounds, 0.84% hits. inhibition, % at 12.2 µM; in the data active = inhibition above about 9.5%
Arrestin-AP2 inh – inhibitors of human beta-arrestin and AP2 interaction. FITC-arrestin peptide / GST-AP2 beads, flow cytometry; AP2 beta2 appendage carries R879A mutation. inhibition, % at 10 µM. 340,000 compounds, 0.31% hits. AID 504490;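 active = inhibition above a set limit, near 3 SD of compounds lacking own fluorescence, cut at about 54% in these data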;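 also: plate controls were DMSO wells for no effect and 5 µM unlabelled arrestin peptide for full effect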
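Material – AP2 appendage R879A on GSH beads · Buffer or medium – PBS with 0.05% Tween 20 and 0.1% BSA · Probe or stimulus – fluorescein-tagged arrestin peptide at 50 nM final · Incubation – compound with beads 12 min RT, then probe 1 h RT · Detection – high-throughput flow cytometry of beads, ex 488, em 535 nm · Evaluation – percent response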
PLCb3 inh – inhibitors of human phospholipase C beta3; Purified PLC-beta3, fluorogenic substrate, fluorescence; inhibition, % at 12.2 µM; 370,000 compounds, 0.18% hits;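 also: 0% = median of compound wells on plate and 100% = full blocker control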
HGIII-sPLA2 inh – Inhibits HGIII-sPLA2 liposome hydrolysis, primary screen. Q9NZ20. QFRET BODIPY PC-A2 liposome hydrolysis, fluorescence. 370,000 compounds, 0.56% hits. inhibition, % at 12.2 µM;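 active = inhibition above mean plus 3 SD of compounds lying within the high and low control bounds, cut at about 19% in these data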;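 also: 0% = median of test compound wells and 100% = no enzyme DMSO wells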
Target sequence (Q9NZ20 whole entry, looked up): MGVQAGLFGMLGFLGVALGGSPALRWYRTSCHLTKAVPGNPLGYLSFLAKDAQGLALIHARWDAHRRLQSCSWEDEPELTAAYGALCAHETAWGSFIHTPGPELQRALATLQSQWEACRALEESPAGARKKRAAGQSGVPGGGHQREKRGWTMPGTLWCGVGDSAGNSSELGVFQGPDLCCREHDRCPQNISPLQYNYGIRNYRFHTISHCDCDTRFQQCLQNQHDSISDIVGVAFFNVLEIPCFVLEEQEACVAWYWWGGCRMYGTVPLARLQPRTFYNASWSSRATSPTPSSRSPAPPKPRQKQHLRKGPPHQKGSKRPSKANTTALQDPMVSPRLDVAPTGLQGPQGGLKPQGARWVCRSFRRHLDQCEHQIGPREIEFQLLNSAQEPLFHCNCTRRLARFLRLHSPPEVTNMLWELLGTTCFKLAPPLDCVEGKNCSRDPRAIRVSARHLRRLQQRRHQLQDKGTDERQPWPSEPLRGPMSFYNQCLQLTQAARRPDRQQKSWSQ
procasp3 activ – procaspase-3 (human) activation; recombinant procaspase-3 D3A, Ac-DEVD-pNA absorbance 405 nm; activation, % at 8.5 µM; 330,000 compounds, 0.11% hits; P42574; AID 463141;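 active = activation above the mean of all tested compounds plus 3 SD, cut at about 21% in these data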;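 also: 0% = DMSO alone and 100% = DMSO wells spiked with extra 5 µM PC-3 D3A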
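Assay system: Autoprocessing-dead procaspase-3 D3A mutant enzyme; also added: Ac-DEVD-pNA; doses: one concentration, 8.5 µM nominal, 0.8% DMSO; times: 1 h compound preincubation, 2 h substrate hydrolysis at 25 °C; technique: 405 nm absorbance of p-nitroaniline, reads at 0 and 120 min; measure: % activation between DMSO and enzyme-spiked controls; repeats: single replicate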
PLCgamma1 ctr – PLC-gamma1 inhibition, counter-screen for PLC-beta3 hits. AID 743258. purified PLC-gamma1, fluorogenic substrate, fluorescence. inhibition, % at 12.3 µM. 3,300 compounds, 3.1% hits. shares compounds with PLC-gamma1 inh; in the data active = inhibition above about 9.5%
PLCbeta3 conf – human PLC-beta3 inhibition, confirmation. shares compounds with PLC-gamma1 inh. purified PLC-beta3, fluorogenic substrate fluorescence. inhibition, % at 12.3 µM. 3,300 compounds, 1% hits. AID 743261
An asterisk follows results filed as active; i = inactive; · = not tested or not shown. Rule as the data show it, unless noted: active = inhibition above about 11%; inactive = the rest.

SMILES	procasp7 counter	PLC-gamma1 inh	Arrestin-AP2 inh	PLCb3 inh	HGIII-sPLA2 inh	procasp3 activ	PLCgamma1 ctr	PLCbeta3 conf
COc1ccc(OCCCC(=O)OCC(=O)Nc2ncc(Cl)cc2Cl)cc1	·	-3	52	-12	2	·	·	·
O=C1/C(=C/c2ccco2)SC(=S)N1c1cccnc1	·	12*	6	-18	-10	·	-1	-14
O=C(O)CCCN1C(=O)C2C3CCC(C3)C2C1=O (stereo not drawn)	·	12*	·	7	8	·	-3	1
COc1ccc(CCN(C(=O)C(F)(F)F)C(C(=O)NC2CCCCC2)c2cccs2)cc1 (stereo not drawn)	4	0	7	1	-1	7	·	·
O=C(N/N=C/c1cccc([N+](=O)[O-])c1)c1ccc(Br)cc1	9	-3	7	-6	7	-3	·	·
CCCNC(=O)C1(C)CCN(C(=O)c2ccc(C)c(F)c2)C1 (stereo not drawn)	·	2	·	12*	6	·	-2	1
COc1ccc(S(=O)(=O)N(C)CC(=O)NCc2ccccn2)cc1	6	-2	-5	-4	-4	-4	·	·
NS(=O)(=O)c1ccc(CCNC(=O)CCCCCNc2nc(=S)[nH]c3ccccc23)cc1	-22	10*	·	3	8	-16	-6	-1
COc1ccc(OCCn2cc(/C(N)=N/O)c3ccccc32)cc1	6	9	3	11*	-25	6	9	2
Cc1nnc(N/N=C/c2cccc(C(F)(F)F)c2)n1N	-15	13*	4	11	7	-6	-3	0
Cc1ccccc1NS(=O)(=O)c1cc(C(=O)NCc2ccco2)ccc1C	-2	10*	0	3	-9	4	3	2
COc1ccccc1CC(NC(C)=O)C(=O)NC1CCN(C(=O)Nc2ccc(F)cc2)CC1 (stereo not drawn)	-6	11*	-1	-9	18	4	-5	-1
CCOc1ccccc1NC(=O)C1CCCN1C(=O)c1cccs1 (stereo not drawn)	2	10*	-3	-2	-3	2	-7	-2
CCOC(=O)C(NC(=O)NCc1ccc(F)cc1)(OCC)C(F)(F)F (stereo not drawn)	-7	6	22	-3	12	-1	·	·
O=C(NCC1CC1)c1csc(COCCO)n1	·	6	·	13*	8	·	0	-7
O=C(COC(=O)c1ccc(Cl)nc1)NNC(=O)c1ccc(Cl)cc1	0	1	3	0	-5	0	·	·
O=C(CNC(=O)c1ccc(Br)o1)NC12CC3CC(CC(C3)C1)C2	8	9.9*	-2	4	9	2	1	4
Nc1ccc(N2CCOCC2)c2nonc12	-32	31*	11	-12	5	-20	-4	-1
CCOc1ccc(C(=O)Nc2ccc(NC(=O)c3ccccc3)c(C)c2)cc1[N+](=O)[O-]	·	-2	-3	-4	-4	·	·	·
Cc1ccccc1NC(=O)Nc1ccc2c(c1)C(=O)N(C)[C@H]1CC[C@H](CC(=O)NCC3CC3)O[C@@H]1CO2	·	9	·	8	-22	·	·	·
CNS(=O)(=O)c1ccc(N=Cc2c(C)[nH]n(-c3ccc(C)cc3C)c2=O)cc1	-2	-4	-14	-4	9	-7	·	·
CCOC(=O)c1ccccc1NC(=O)c1cn(-c2ccc(C)c(C)c2)c(=O)c2ccccc12	10	9.9*	-2	2	6	0	-3	-4
COc1ccc(-c2noc(C3CCCN(C(=O)Nc4ccc5c(c4)OCO5)C3)n2)cc1 (stereo not drawn)	·	3	·	4	-3	·	·	·
